Results from ChEMBL document CHEMBL1137637, “Quinuclidine derivatives as potential antiparasitics” (Antimicrob Agents Chemother, 2007).
Converted amounts (≈) assume the structure as drawn.

Tests used:
[1] = tested on: Leishmania amazonensis; experiment: Inhibition of sterol biosynthesis in Leishmania mexicana amazonensis promastigotes assessed as reduction in endogenous episterol level at 10 uM after 96 hrs by gas-liquid chromatography; type: functional; design: scale not given: the % may be the effect or the level left
Summary of the method: (§1)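 L. mexicana promastigotes exposed to compound for 96 h. Total lipids extracted and neutral sterols separated from polar lipids by silicic acid column chromatography. Sterols analysed by TLC and by quantitative capillary gas-liquid chromatography with mass spectrometry. Composition expressed as mass % of free sterols, compared with untreated control.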

[2] = biological target: T1, Farnesyltransferase, putative (Leishmania major, UniProt Q4Q5W4); experiment: Inhibition of Leishmania major recombinant squalene synthase expressed in Escherichia coli by liquid scintillation counter
T1 sequence (Q4Q5W4 whole entry): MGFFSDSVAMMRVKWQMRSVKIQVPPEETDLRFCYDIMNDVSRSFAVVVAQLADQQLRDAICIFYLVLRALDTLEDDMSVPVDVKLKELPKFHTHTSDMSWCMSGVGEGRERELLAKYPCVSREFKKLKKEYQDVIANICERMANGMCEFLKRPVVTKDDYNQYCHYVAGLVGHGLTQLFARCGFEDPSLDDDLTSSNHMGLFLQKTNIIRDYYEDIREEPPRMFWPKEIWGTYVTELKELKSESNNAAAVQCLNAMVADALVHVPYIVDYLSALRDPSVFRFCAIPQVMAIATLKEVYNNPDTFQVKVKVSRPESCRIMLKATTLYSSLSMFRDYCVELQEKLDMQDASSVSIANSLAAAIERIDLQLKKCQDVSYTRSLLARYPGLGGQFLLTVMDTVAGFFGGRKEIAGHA
Summary of the method: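 Soluble E. coli extract expressing L. major SQS truncated by 16 N-terminal and 40 C-terminal residues. Buffer: 50 mM phosphate pH 7.4, 20 mM MgCl2, 5 mM CHAPS, 1% Tween 80, 10 mM DTT, BSA, 0.25 mM NADPH, and a glucose-6-phosphate/G6PDH regenerating system. Substrate 0.5 μM radiolabelled farnesyl pyrophosphate. Squalene band counted by scintillation. IC50 from hyperbolic plot of five concentrations in duplicate, usually run twice.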

[3] = tested on: Leishmania donovani; experiment: Antileishmanial activity against Leishmania donovani MHOM/ET/67/L82 axenic amastigotes after 72 hrs by resazurin assay; type: functional, organism-based; conditions: MHOM/ET/67/L82, 72 h
Summary of the method: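 L. donovani MHOM/ET/67/L82 amastigotes grown axenically at 37°C in synthetic minimal medium at pH 5.4 with 10% heat-inactivated FBS under 5% CO2. 1 × 10⁵ amastigotes per well with seven threefold dilutions, 30 to 0.041 μg/ml. After 72 h, resazurin added for 2–4 h more. Fluorescence read at ex 536/em 588 nm. IC50 taken from sigmoidal curve. Run in duplicate, with an independent repeat for actives.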

[4] = biological target: T2, Squalene synthase (Homo sapiens, UniProt P37268); experiment: Inhibition of human recombinant squalene synthase expressed in Escherichia coli BL21(DE3 pLysS) up to 1 uM by liquid scintillation counter
T2 sequence (P37268 whole entry): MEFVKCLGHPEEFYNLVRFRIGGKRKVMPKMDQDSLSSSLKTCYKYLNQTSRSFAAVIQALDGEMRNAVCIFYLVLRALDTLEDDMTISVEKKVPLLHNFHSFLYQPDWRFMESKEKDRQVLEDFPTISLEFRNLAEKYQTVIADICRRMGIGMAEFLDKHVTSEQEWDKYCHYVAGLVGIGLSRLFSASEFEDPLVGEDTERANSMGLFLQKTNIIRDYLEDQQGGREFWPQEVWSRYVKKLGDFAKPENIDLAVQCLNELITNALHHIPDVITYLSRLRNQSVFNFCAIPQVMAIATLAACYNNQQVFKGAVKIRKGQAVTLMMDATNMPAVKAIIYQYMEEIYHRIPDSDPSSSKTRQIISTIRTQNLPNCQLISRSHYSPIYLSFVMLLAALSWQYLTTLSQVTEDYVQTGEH
Summary of the method: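 Human SQS in extracts of E. coli BL21(DE3 pLysS) carrying pHSS16, assayed under the same conditions as the L. major enzyme. Buffer: phosphate pH 7.4, MgCl2, CHAPS, Tween 80, DTT, BSA, and NADPH with a regenerating system. Substrate 0.5 μM radiolabelled farnesyl pyrophosphate. Squalene band radioactivity counted by scintillation.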

[5] = tested on: Leishmania amazonensis; experiment: Inhibition of sterol biosynthesis in Leishmania mexicana amazonensis promastigotes assessed as reduction in endogenous cholesta-5,7,24-trien-3beta-ol level at 10 uM after 96 hrs by gas-liquid chromatography; type: functional; design: scale not given: the % may be the effect or the level left; summary of the method: as §1
[6] = tested on: Leishmania amazonensis; experiment: Inhibition of sterol biosynthesis in Leishmania mexicana amazonensis promastigotes assessed as reduction in exogenous cholesterol level at 10 uM after 96 hrs by gas-liquid chromatography; type: functional; design: scale not given: the % may be the effect or the level left; summary of the method: as §1
[7] = tested on: Leishmania amazonensis; experiment: Inhibition of sterol biosynthesis in Leishmania mexicana amazonensis promastigotes assessed as reduction in endogenous 5-dehydro episterol level at 10 uM after 96 hrs by gas-liquid chromatography; type: functional; design: scale not given: the % may be the effect or the level left; summary of the method: as §1
[8] = tested on: Leishmania amazonensis; experiment: Antileishmanial activity against Leishmania mexicana amazonensis promastigotes by trypan blue exclusion method; type: functional, organism-based
Summary of the method: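 L. mexicana amazonensis promastigotes cultured in liver infusion-tryptose medium with lactalbumin and 10% FCS at 26°C, unagitated. Cultures started at 2 × 10⁶ cells/ml and drug added at 0.5–1 × 10⁷ cells/ml. Density counted by electronic particle counter and hemocytometer. Viability by trypan blue exclusion. Triplicate growth experiments.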

[9] = tested on: Trypanosoma brucei rhodesiense; experiment: Trypanocidal activity against Trypanosoma brucei rhodesiense STIB 900 bloodstream form after 72 hrs by resazurin assay; type: functional, organism-based; conditions: STIB 900, 72 h
Summary of the method: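 T. b. rhodesiense STIB 900 bloodstream forms in MEM with 2-mercaptoethanol and 15% heat-inactivated horse serum, with serial drug dilutions. Incubated 72 h at 37°C in 5% CO2. Resazurin added for 2–4 h more, fluorescence read at ex 536/em 588 nm. IC50 from sigmoidal curve. Duplicate, with an independent repeat for actives.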

[10] = tested on: Trypanosoma cruzi; experiment: Antitrypanosomal activity against trypomastigotes of Trypanosoma cruzi Tulahuen C2C4 containing lacZ gene in rat L6 cells after 4 days by chlorophenol red-beta-D-galactopyranoside/Nonidet assay; type: functional, organism-based; conditions: Tulahuen C2C4, L6, 96 h
Summary of the method: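 L-6 rat myoblasts seeded at 2,000 cells/well in RPMI 1640 with 10% FBS and 2 mM L-glutamine. After 24 h, 5,000 T. cruzi Tulahuen C2C4 lacZ trypomastigotes added with serial drug dilution. Incubated at 37°C in 5% CO2 for 4 days. CPRG/Nonidet substrate added and colour read at 540 nm after 2–4 h. IC50 from sigmoidal curve. Duplicate determinations.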

[11] = tested on: L6; experiment: Cytotoxicity against rat L6 cells after 72 hrs by resazurin assay; type: cell-based; conditions: L6, 72 h
Summary of the method: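 L-6 cells seeded at 4 × 10⁴ cells/ml in RPMI 1640 with 10% FBS and 2 mM L-glutamine. After 24 h, medium replaced with serial drug dilution and incubated for 72 h at 37°C in 5% CO2. Resazurin added for 2–4 h, fluorescence read at ex 536/em 588 nm. IC50 from sigmoidal curve. Duplicate, with an independent repeat for actives.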

[12] = tested on: Plasmodium falciparum; experiment: Antiplasmodial activity after 48 hrs against chloroquine and pyrimethamine-resistant Plasmodium falciparum K1 in human erythrocytes by [3H]hypoxanthine uptake; type: functional, organism-based
Summary of the method: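 P. falciparum K1 in human red cells in RPMI 1640 with 5% Albumax, exposed to serial drug dilutions. Incubated 48 h at 37°C under reduced oxygen, then 0.5 μCi [³H]hypoxanthine per well for 24 h more. Cells harvested onto glass-fibre filters and counted by scintillation. Result expressed as % of untreated control, with IC50 from sigmoidal curve. Duplicate, plus an independent repeat for actives.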

[13] = tested on: Leishmania amazonensis; experiment: Inhibition of sterol biosynthesis in Leishmania mexicana amazonensis promastigotes assessed as reduction in endogenous cholesta-7,24-dien-3beta-ol level at 10 uM after 96 hrs by gas-liquid chromatography; type: functional; design: scale not given: the % may be the effect or the level left; summary of the method: as §1
[14] = tested on: Leishmania amazonensis; experiment: Inhibition of sterol biosynthesis in Leishmania mexicana amazonensis promastigotes assessed as reduction in endogenous episterol level at 3 uM after 96 hrs by gas-liquid chromatography; type: functional; design: scale not given: the % may be the effect or the level left; summary of the method: as §1
[15] = tested on: Leishmania amazonensis; experiment: Inhibition of sterol biosynthesis in Leishmania mexicana amazonensis promastigotes assessed as reduction in exogenous cholesterol level at 3 uM after 96 hrs by gas-liquid chromatography; type: functional; design: scale not given: the % may be the effect or the level left; summary of the method: as §1
[16] = tested on: Leishmania amazonensis; experiment: Inhibition of sterol biosynthesis in Leishmania mexicana amazonensis promastigotes assessed as reduction in endogenous cholesta-7,24-dien-3beta-ol level at 3 uM after 96 hrs by gas-liquid chromatography; type: functional; design: scale not given: the % may be the effect or the level left; summary of the method: as §1
[17] = tested on: Leishmania amazonensis; experiment: Inhibition of sterol biosynthesis in Leishmania mexicana amazonensis promastigotes assessed as reduction in endogenous 5-dehydro episterol level at 3 uM after 96 hrs by gas-liquid chromatography; type: functional; design: scale not given: the % may be the effect or the level left; summary of the method: as §1
[18] = tested on: Leishmania amazonensis; experiment: Inhibition of sterol biosynthesis in Leishmania mexicana amazonensis promastigotes assessed as reduction in endogenous cholesta-5,7,24-trien-3beta-ol level at 3 uM after 96 hrs by gas-liquid chromatography; type: functional; design: scale not given: the % may be the effect or the level left; summary of the method: as §1

Compound | Activity [1] | IC50 [2] | IC50 [3] | IC50 [4] | Activity [5] | Activity [6] | Activity [7] | MIC [8] | IC50 [9] | IC50 [10] | IC50 [11] | IC50 [12] | Activity [13] | Activity [14] | Activity [15] | Activity [16] | Activity [17] | Activity [18]
C(=C1CN2CCC1CC2)c1ccc(C2OCCO2)cc1 | 11.7% | > 1000 nM | 38.6 µM | Not Active | 12.7% | 14.1% | 54.9% | > 10 µM | 12.5 µM | > 111 µM | 212 µM | 14200 nM | 6.7% |  |  |  |  | 
OC[C@@H]1CC2CCN1C[C@@H]2C#Cc1ccc(OCc2ccccc2)cc1 (stereo not given in full) |  | > 1000 nM | 7.4 µM |  |  | >99% |  | 10 µM (≈ 3.47 µg/mL) | 1.2 µM | 3.4 µM | 16.1 µM | 600 nM |  | 22.7% | 61.4% | 15.9% |  | 
C(=C1/CN2CCC1CC2)/c1ccccc1 | 12.2% | > 1000 nM | > 151 µM | Not Active | 3.7% | 10.6% | 70.7% | > 10 µM | 16 µM | > 151 µM | 382 µM | 800 nM | 2.8% |  |  |  |  | 
O=Cc1ccc(/C=C2\CN3CCC2CC3)cc1 | 8.2% | > 1000 nM | > 132 µM | Not Active | 14% | 11.2% | 62% | > 10 µM | 13.1 µM | > 132 µM | > 396 µM | > 22000 nM | 4.6% |  |  |  |  | 
OC[C@H]1CC2CCN1C[C@@H]2C#Cc1ccc(OCc2ccccc2)cc1 (stereo not given in full) |  | > 1000 nM | 8 µM |  |  | >99% |  | 10 µM (≈ 3.47 µg/mL) | 1.2 µM | 3.1 µM | 16.6 µM | 1100 nM |  | 14.2% | 21.2% |  | 63.2% | 10.7%
C(=C1\CN2CCC1CC2)/c1ccc(C2OCCO2)cc1 |  | > 1000 nM | 77.7 µM | Not Active |  | 42.1% | 57.9% | 10 µM (≈ 2.71 µg/mL) | 10.3 µM | 30.2 µM | 239 µM | 10000 nM |  |  |  |  |  | 
c1ccc(CC2CN3CCC2CC3)cc1 (stereo not given) | 51.3% | > 1000 nM | > 149 µM | Not Active | 23.2% | 14.9% | 2.8% | > 10 µM | 60.6 µM | 130 µM | > 447 µM | 5400 nM | 2.9% |  |  |  |  | 
C(=C1/CN2CCC1CC2)/c1ccc(C2OCCO2)cc1 | 14.2% | > 1000 nM | 82.1 µM | Not Active | 18.5% | 25.4% | 16.1% | > 10 µM | 5.5 µM | 46 µM | 136 µM | 12300 nM |  |  |  |  |  | 
c1ccc2cc(CC3CN4CCC3CC4)ccc2c1 (stereo not given) |  | > 1000 nM | > 119 µM | Not Active |  |  |  | 3 µM (≈ 0.754 µg/mL) | 2.5 µM | 25.4 µM | 98.2 µM | 1800 nM |  | 9.3% | 26.4% | 3.5% | 49.6% | 11.2%
C(=C1/CN2CCC1CC2)/c1ccc2ccccc2c1 |  | > 1000 nM | 88.2 µM | Not Active |  |  |  | 3 µM (≈ 0.748 µg/mL) | 0.5 µM | 2.8 µM | 25.6 µM | 900 nM |  |  | 57.8% |  | 42.2% | 
